ChEMBL document CHEMBL1131329, “Synthesis and antiviral activity of novel acyclic nucleosides: discovery of a cyclopropyl nucleoside with potent inhibitory activity against herpesviruses” (J Med Chem, 1998)
Values after ≈ are worked out from the molar mass of the structure shown.

Experiments:
Vero [1] = assay: Inhibition of Tomioka strain of herpes simplex virus( Tomioka strain of HSV-1) by quantitative CPE reduction assay in vero cells; type: functional, cell-based, Human alphaherpesvirus 1
Outline: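 Vero cells in EMEM with 2% FBS, 3-fold compound dilutions, infected with HSV-1 Tomioka at about 100 TCID50 per well. After 3 days at 37 °C in 5% CO2, cells stained with neutral red for 45 min. Dye eluted in pH 4.2 citrate-ethanol, A550 read. Cell control set to 100% and blank to 0%; IC50 is the concentration giving 50% OD. Quadruplicate.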

CCRF-CEM [2] = assay: Inhibitory activity against 1RF strain of HIV-1 by plaque reduction assay in CEM cells; type: functional, cell-based
Outline: (§1)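 CEM cells pregrown in RPMI 1640 with 10% FCS; HIV-1 RF strain, 32-100 CCID50 units per 0.1 mL, added together with test compound. Incubated 7 days at 37 °C in 5% CO2. CPE inhibition read by MTT dye uptake; IC50 derived. Triplicate.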

HFF [3] = assay: Inhibitory activity against DM625 strain of zoster virus(VZV) by plaque reduction assay in HFF cells; type: functional, cell-based; settings: Homo sapiens
Vero [4] = assay: Cytotoxic concentration to uninfected vero cells; type: functional, Chlorocebus sabaeus
Outline: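 Uninfected Vero cells were run through the same neutral red dye-uptake method as the antiviral test: 3-fold dilutions in EMEM with 2% FBS, 3 days at 37 °C in 5% CO2, A550 read. CC50 is the concentration giving 50% of the cell-control OD. Quadruplicate.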

HFF [5] = assay: Selectivity index is the ratio between IC50 (Anti-VZV Activity (DM625 in HFF Cells)) and minimum cytotoxic concentration (against HFF cells) values of the compound; type: functional
HFF [6] = assay: Minimum cytotoxic concentration against uninfected HFF cells; type: functional, Homo sapiens
Outline: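 Uninfected HFF cells under MEM with 2% FBS in 0.25% agarose overlay with test compound, 5 days at 37 °C in 5% CO2. Examined microscopically for gross morphologic changes, then treated with MTT and 30% SDS; highest concentration 320 μg/mL. Value is the minimum concentration giving morphologic change. Triplicate.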

CCRF-CEM [7] = assay: Cytotoxic concentration against uninfected CEM cells; type: functional, Homo sapiens
Outline: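 Uninfected CEM cells in RPMI 1640 with 10% FCS, exposed to test compound for 7 days at 37 °C in 5% CO2. Cytotoxicity measured by MTT dye uptake and expressed as CC25. Triplicate.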

CCRF-CEM [8] = assay: Compound tested for inhibitory activity by plaque reduction assay against HIV-1RF strain in CEM cells; type: functional, cell-based; settings: Homo sapiens; outline: as §1
CCRF-CEM [9] = assay: compound tested for anti-HIV-1 activity by plaque reduction assay against HIV-1 in CEM cells; type: functional; settings: Homo sapiens; outline: as §1
CCRF-CEM [10] = assay: compound tested for inhibitory activity by plaque reduction assay against HIV-1 in CEM cells; type: functional, cell-based; settings: Homo sapiens
[11] = Chlorocebus sabaeus, Vero, read-out: IC50
[12] = Homo sapiens, CCRF-CEM, read-out: IC50
[13] = Chlorocebus sabaeus, Vero, read-out: CC50

Structure (SMILES) | IC50 (Vero [1]; [11]) [µg/mL] | IC50 (CCRF-CEM [2]; [12]) [µg/mL] | CC50 (Vero [4]; [13]) [µg/mL] | CC25 (CCRF-CEM [7]) [µg/mL] | other results
Nc1ncnc2c1ncn2C[C@]1(CO)C[C@@H]1CO | 47 (≈ 189 µM) | > 100 | 120 (≈ 481 µM) | 19.8 (≈ 79.4 µM) | IC50 (HFF [3]): 19.8 µg/mL (≈ 79.4 µM); SI (HFF [5]): 16; MTC (HFF [6]): 320
Nc1nc(O)c2ncn(C[C@@]3(CO)O[C@@H]3CO)c2n1 | > 500 | – | > 500 | – | –
Nc1nc(O)c2ncn(C[C@@]3(CO)C[C@H]3CO)c2n1 | 10 (≈ 37.7 µM) | > 100 | > 500 | >100 | IC50 (HFF [3]): 19.4 µg/mL (≈ 73.1 µM); SI (HFF [5]): 16; MTC (HFF [6]): 320 µg/mL
OC[C@@H]1C[C@@]1(CO)Cn1cnc2c(O)ncnc21 | > 500 | 25.7 (≈ 103 µM) | > 500 | >100 | –
Nc1ccn(C[C@]2(CO)C[C@H]2CO)c(=O)n1 | > 500 | > 100 | > 500 | >100 | –
Nc1nc(O)c2ncn(CC3[C@@H](CO)[C@H]3CO)c2n1 (stereo partly drawn) | > 500 | – | > 500 | – | –
Nc1nc(O)c2ncn(C[C@@]3(CO)O[C@H]3CO)c2n1 | 14 (≈ 52.4 µM) | – | > 500 | – | –
OC[C@H]1C[C@@]1(CO)Cn1cnc2c(O)ncnc21 | > 500 | 20.1 (≈ 80.3 µM) | > 500 | >100 | –
Nc1ccn(C[C@]2(CO)C[C@@H]2CO)c(=O)n1 | 120 (≈ 533 µM) | 23.7 (≈ 105 µM) | > 500 | >100 | –
Nc1nc(O)c2ncn(CC3[C@H](CO)[C@H]3CO)c2n1 (stereo partly drawn) | > 500 | – | > 500 | – | IC50 (HFF [3]): 240 µg/mL (≈ 905 µM); SI (HFF [5]): 1.3; MTC (HFF [6]): 320 µg/mL
Nc1nc(O)c2ncn(C/C(=C\CO)CO)c2n1 | 4.2 (≈ 16.7 µM) | > 100 | > 500 | >100 | IC50 (HFF [3]): 3.2 µg/mL (≈ 12.7 µM); SI (HFF [5]): 100; MTC (HFF [6]): 320 µg/mL
Nc1ncnc2c1ncn2C/C(=C/CO)CO | > 500 | > 100 | 260 (≈ 1110 µM) | >100 | –
Cc1cn(C/C(=C/CO)CO)c(=O)[nH]c1=O | > 500 | > 100 | > 500 | >100 | –
Cc1cn(C/C(=C\CO)CO)c(=O)[nH]c1=O | > 500 | > 100 | > 500 | >100 | –
Nc1ncc2ncn(CC3(CO)CC3CO)c2n1 (stereo not drawn) | 30 (≈ 120 µM) | – | > 500 | – | –
Nc1nc(O)c2ncn(C/C(=C/CO)CO)c2n1 | 4.2 (≈ 16.7 µM) | > 100 | > 500 | >100 | IC50 (HFF [3]): 52.8 µg/mL (≈ 210 µM); SI (HFF [5]): >6.1; MTC (HFF [6]): >320 µg/mL
Nc1nc(O)c2ncn(C[C@]3(CO)C[C@H]3CO)c2n1 | 0.02 (≈ 0.0754 µM) | > 100 | 240 (≈ 905 µM) | >100 | IC50 (HFF [3]): 0.2 µg/mL (≈ 0.754 µM); SI (HFF [5]): 1600; MTC (HFF [6]): 320 µg/mL
Nc1ncnc2c1ncn2C/C(=C\CO)CO | > 500 | – | 260 (≈ 1110 µM) | >100 | IC50 (CCRF-CEM [8]): > 100 µg/mL
Nc1nc(N)c2ncn(CC3(CO)CC3CO)c2n1 (stereo not drawn) | 29 (≈ 110 µM) | 32.1 (≈ 121 µM) | > 500 | >100 | –
Nc1nc(O)c2ncn(C[C@@]3(CO)C[C@@H]3CO)c2n1 (stereo in doubt; 3) | – | – | – | – | IC50 (Vero [1]; vero): 0.046 µg/mL (≈ 0.173 µM); CC50 (Vero [4]): 530 µg/mL (≈ 2000 µM)
Nc1nc(O)c2ncn(C[C@@]3(CO)C[C@@H]3CO)c2n1 (stereo in doubt; 3b) | – | – | > 500 | – | IC50 (Vero [1]; vero): 2.2 µg/mL (≈ 8.29 µM)
Cc1cn(C[C@]2(CO)C[C@@H]2CO)c(=O)[nH]c1=O (stereo in doubt; 41a) | > 500 | – | > 500 | >100 | IC50 (CCRF-CEM [2]; ccrf-cem): > 100 µg/mL
Cc1cn(C[C@]2(CO)C[C@@H]2CO)c(=O)[nH]c1=O (stereo in doubt; 41b) | – | – | – | – | IC50 (CCRF-CEM [2]; ccrf-cem): 3.2 µg/mL (≈ 13.3 µM)
Nc1nc2c(ncn2COCCO)c(=O)[nH]1 [ACYCLOVIR] | 0.81 (≈ 3.6 µM) | – | 820 (≈ 3640 µM) | – | MTC (HFF [6]): > 320 µg/mL
Cc1cn([C@H]2C[C@H](N=[N+]=[N-])[C@@H](CO)O2)c(=O)[nH]c1=O [ZIDOVUDINE] | – | – | – | – | CC25 (CCRF-CEM [9]): 35.6 µg/mL (≈ 133 µM); IC50 (CCRF-CEM [10]): 0.003 µg/mL (≈ 0.0112 µM)
